One series deals with Vero cells. As to the kind of experiment: Cytotoxicity for Vero cells. The class given is cell-based.
Series [1] relates to Toxoplasma gondii (tachyzoites). Briefly: T. gondii tachyzoites growth assay. It counts as cell-based. The following applies: tachyzoites expressing red fluorescent protein in hTERT cells. In short, it runs like this:
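hTERT host cells grown in high-glucose DMEM with 1% fetal bovine serum, 2 mM glutamine and 1 mM pyruvate at 37 °C in humid 5% CO2. They were inoculated with 4 × 10⁴ RFP-expressing tachyzoites/well in the same medium. Plates were incubated at 37 °C and read daily through covered lids, bottom fluorescence ex 544/em 590 nm. EC50 was fitted as I = Imax·C/(EC50 + C), with Imax = 100%.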

Series [2] has as its system epimastigotes (EP strain). The conditions noted are these: ergosterol and its 24-ethyl analogue; cited from earlier work.
A further series concerns T. cruzi (amastigotes). The following applies: clinically more relevant form of T. cruzi; cited from earlier work.
For the next series, the system named is Trypanosoma cruzi. The following applies: protection not as efficient as ketoconazole (positive control); cited from earlier work.

Each structure is given as a SMILES string.

On to `COc1ccc(Oc2cccc(OCCSC#N)c2)cc1` [Compound 37, 3-(4-Methoxyphenoxy)phenoxyethyl Thiocyanate], for which the “Cytotoxicity on Vero cells ED50” value in the series with Vero cells (Alamar Blue assay) is above 50 µM.
The same measure, in the same setting: for `N#CSCCOc1ccc(Oc2cccc([N+](=O)[O-])c2)cc1` [Compound 13, 4-(3-Nitrophenoxy)phenoxyethyl Thiocyanate] the value was above 50 µM.
Regarding `COc1cccc(Oc2ccc(OCCSC#N)cc2)c1` [Compound 22, 4-(3-Methoxyphenoxy)phenoxyethyl Thiocyanate], the “Toxoplasma gondii (tachyzoites) ED50” value in series [1] is 6.7 ± 3.1 µM. For the same compound, the “Cytotoxicity on Vero cells ED50” value in the series with Vero cells (Alamar Blue assay) was above 50 µM.
The matching figures for `N#CSCCOc1ccc(Oc2cccnc2)cc1` [Compound 28, 4-(Pyridin-3-yloxy)phenoxyethyl Thiocyanate]: 7.5 ± 0.8 µM and above 50 µM.
Regarding `O=[N+]([O-])c1cccc(Oc2ccc(OCCOC3CCCCO3)cc2)c1` (stereo not drawn) [Compound 10, 4-(3-Nitrophenoxy)phenoxyethyl Tetrahydro-2H-pyran-2-yl Ether], the “Cytotoxicity on Vero cells ED50” value with Vero cells (Alamar Blue assay) is above 50 µM.
As for `c1cncc(Oc2ccc(OCCOC3CCCCO3)cc2)c1` (stereo not drawn) [Compound 25, 4-(Pyridin-3-yloxy)phenoxyethyl Tetrahydro-2H-pyran-2-yl Ether], in series [1], the “Toxoplasma gondii (tachyzoites) ED50” value is on record as “vanishing antiparasitic activity”. Moreover, the “Cytotoxicity on Vero cells ED50” value in the series with Vero cells (Alamar Blue assay) was above 50 µM.
As to `N#CSCCOc1ccc(Oc2ccccc2)cc1` [WC-9, 4-Phenoxyphenoxyethyl thiocyanate], the “depletion of parasite endogenous sterols” value in series [2] is on record as “almost complete disappearance of the parasite sterols”. For the same compound, in the series with T. cruzi (amastigotes), the “IC50 against T. cruzi amastigotes” value is reported as “low nanomolar range”. Moreover, in the series on Vero cells (African green monkey), the “Cytotoxicity on Vero cells ED50” value is above 50 µM. Further, the “effect on parasitemia in murine models of Chagas disease” value in the series on Trypanosoma cruzi is reported as “able to impair parasitemia”.
On to `COc1ccc(Oc2ccc(OCCSC#N)cc2)cc1` [Compound 21, 4-(4-Methoxyphenoxy)phenoxyethyl Thiocyanate], for which, in the series with Vero cells (Alamar Blue assay), the “Cytotoxicity on Vero cells ED50” value is above 100 µM.
Consider `N#CSCCOc1cccc(Oc2ccccc2)c1` [Compound 36, 3-Phenoxyphenoxyethyl Thiocyanate], for which the “Cytotoxicity on Vero cells ED50” value in the series with Vero cells (Alamar Blue assay) was above 50 µM.
